Screening results as filed in PubChem BioAssay.
Yeast growth inh: yeast BB579 growth reduction in restrictive medium; S. cerevisiae BB579 growth, OD615, 48 h; actives 0.51% (n = 140,000); inhibition, % at 10 µM; AID 804;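 active = inhibition above a set limit, 3 SD over the mean compound inhibition, cut at about 44% in these data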
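controls = amphotericin B 10 µg/mL, positive | assay system = DeaD yeast strain BB579 | schedule = 48 h compound exposure at 30 °C after 4 h preincubation | detection = OD615 turbidity measurement | medium = restrictive CSMM-D medium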
KCC2 mod: modulators of human KCC2 chloride dependent transport. Q9H2X9. B-score of Tl+ flux slope (higher = more flux/activation; lower = inhibition) at 10 µM. KCC2 cells, thallium flux FluoZin-2 fluorescence. actives 2.2% (n = 190,000);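 active = thallium flux slope and its plate-corrected score both differing from the plate sample mean at a set confidence after two filtering rounds, in either direction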;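 note: slope of fluorescence scaled to starting intensity during 10 to 20 s after thallium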
WT yeast gro inh: growth inhibition of WT yeast, mitochondrial fusion screen; mitochondrial fusion phenotypic screen, WT strain; inhibition, % at 10 µM; actives 2.1% (n = 190,000); in the data active = inhibition above about 58%; tested in S. cerevisiae
RAM inhibit: yeast RAM network inhibition; S. cerevisiae dse1pr::URA3 reporter, 5-FOA growth OD615, 2 d; analog-sensitive cbk1-as2 kinase mutant strain; inhibition, % at 50 µM; actives 1.8% (n = 190,000); AID 868;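 active = inhibition above a set limit, 3 SD over mean compound inhibition, cut at about 8.4% in these data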;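 note: 0% = DMSO-only wells with no growth and 100% = 10 µM 1-NA-PP1 full growth; inhibition rescues growth on 5-FOA so higher OD means more RAM inhibition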
Yeast lifespan up: yeast lifespan extension; S. cerevisiae growth with nicotinamide, OD615; deaD strain in restrictive glucose medium; inhibition of the nicotinamide effect, % at 10 µM; actives 0.68% (n = 130,000); AID 775;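 active = inhibition above a set limit, placed 3 SD over the median of all compounds, cut at about 26% in these data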;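 note: 0% = nicotinamide-treated wells and 100% = cells grown without nicotinamide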
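System: DeaD-strain S. cerevisiae / Buffer or medium: CSMM-D, restrictive glucose (dextrose) synthetic minimal medium / Probe or stimulus: nicotinamide, 1.5 mM, co-present with compound / Compound: one concentration, 10 µM, DMSO 0.25% / Incubation: 48 h compound exposure at 30 °C, humidified / Technique: optical density (absorbance) at 615 nm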
RAM 5-FOA: RAM network inhibition, efflux-deficient strain | max inhibition, % | shares compounds with RAM inhibit | 1,200 tested, under 10 active | S. cerevisiae efflux-deficient reporter strain, 5-FOA growth OD615, 2 days; call rule not given here;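 note: plate controls were vehicle for no effect and reference inhibitor for full effect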
* = called active by the depositor. Sampled rows, rich in hits. Any-hit rate of the full collection: about 5.5%.

How did c1ccc(-c2ccccc2OCCOCCN2CCc3ccccc3C2)cc1 do in these assays?
KCC2 mod: -0.52; WT yeast gro inh: 44; RAM inhibit: -1

Results for Cc1ccc(C(=O)/C=C/c2cn(CC(O)CN3CCOCC3)c3ccccc23)cc1 (configuration not stated) ?
Yeast growth inh: -1; KCC2 mod: 3.8; WT yeast gro inh: 51; RAM inhibit: 19*; Yeast lifespan up: -4; RAM 5-FOA: 2

What do the screens show for `Cc1ccccc1OCCC(=O)Nc1cccc(S(=O)(=O)Nc2ccccc2Cl)c1`?
Yeast growth inh: -24; KCC2 mod: -0.79; WT yeast gro inh: 48; RAM inhibit: 17*; Yeast lifespan up: 7; RAM 5-FOA: 3

Results for S=C1CCC(c2ccc(Br)cc2)=NN1c1ccccc1 ?
KCC2 mod: 2.1

How did O=C(O)CC(NC(=O)C12CC3CC(CC(C3)C1)C2)c1ccc(OC2CCCC2)cc1 (configuration not stated) do in these assays?
KCC2 mod: -0.0099; WT yeast gro inh: 2; RAM inhibit: 2

How did COc1ccc(C2CC(c3ccccc3)=NN2c2ccc(/C=N/NC(=O)c3ccncc3)cc2)cc1 (configuration not stated) do in these assays?
Yeast growth inh: -46; KCC2 mod: -1.1; WT yeast gro inh: 20; RAM inhibit: 13*; Yeast lifespan up: -12; RAM 5-FOA: 6

Results for N#CCc1ccc(NS(=O)(=O)c2ccc(C3CCCCC3)cc2)cc1 ?
Yeast growth inh: -45; KCC2 mod: 0.73; WT yeast gro inh: 62*; RAM inhibit: 11*; Yeast lifespan up: 0; RAM 5-FOA: 3

What do the screens show for `O=C(COC(=O)c1ccccn1)Nc1nc(-c2cccc([N+](=O)[O-])c2)cs1`?
KCC2 mod: 0.72

How did CCCN(Cc1ccccc1)C(=S)Nc1ccc(F)cc1 do in these assays?
KCC2 mod: -0.58; WT yeast gro inh: 35; RAM inhibit: 2

How did CC(=O)c1ccc(OCc2ccc(C(=O)c3ccccc3)cc2)cc1 do in these assays?
KCC2 mod: 1.3; WT yeast gro inh: 23; RAM inhibit: 3

Results for CC(=C/c1ccccc1)/C=C1/SC(N2CCOCC2)=NC1=O ?
Yeast growth inh: -22; KCC2 mod: -2.2; WT yeast gro inh: 6; RAM inhibit: 1; Yeast lifespan up: -29

What do the screens show for `CCCOC(=O)c1ccc(Oc2c(-c3ccc(OCC)cc3O)n[nH]c2C)cc1`?
Yeast growth inh: -68; WT yeast gro inh: 37; RAM inhibit: 15*; Yeast lifespan up: -12; RAM 5-FOA: 5

What do the screens show for `CCCn1c(=O)c(C(=O)Nc2ccccc2C(=O)OC)c(O)c2ccccc21`?
Yeast growth inh: -38; KCC2 mod: -0.72; WT yeast gro inh: -19; RAM inhibit: 14*; Yeast lifespan up: -7; RAM 5-FOA: 2

What do the screens show for `O=C(O)Cc1sc(N/N=C\c2ccccc2)nc1-c1ccccc1`?
Yeast growth inh: -39; KCC2 mod: -3; WT yeast gro inh: 16; RAM inhibit: 4; Yeast lifespan up: 7

What do the screens show for `CCOC(=O)c1ccc(NC(=O)C2C3C=CC(C3)C2C(=O)O)cc1` (configuration not stated)?
Yeast growth inh: 11; KCC2 mod: -0.28; WT yeast gro inh: 9; RAM inhibit: -1; Yeast lifespan up: -11

How did O=C(NC(=S)N1CCOCC1)c1ccc([N+](=O)[O-])cc1 do in these assays?
Yeast growth inh: -23; KCC2 mod: 0; WT yeast gro inh: 1; RAM inhibit: 2; Yeast lifespan up: 7

How did CCN(CC)S(=O)(=O)c1cccc(C(=O)c2c(C)cc3ccccn23)c1 do in these assays?
Yeast growth inh: -53; KCC2 mod: -3.2; WT yeast gro inh: 31; RAM inhibit: 15*; Yeast lifespan up: 12; RAM 5-FOA: 2

Results for COc1ccc(N2CCN(C(=O)CCc3ccc(S(=O)(=O)NC(C)(C)C)cc3)CC2)cc1 ?
KCC2 mod: -0.11

Results for COc1cccc2cc(C(N)=O)/c(=N/NC(=O)COc3ccc(Cl)cc3)oc12 ?
Yeast growth inh: -20; KCC2 mod: 0.051; WT yeast gro inh: 4; RAM inhibit: 2; Yeast lifespan up: -2

Results for Cc1cc(NC(c2cccnc2)c2ccc3cccnc3c2O)no1 (configuration not stated) ?
Yeast growth inh: -24; KCC2 mod: -1.4; WT yeast gro inh: 0; RAM inhibit: 0; Yeast lifespan up: 1

What do the screens show for `CC(C)CC1=NN2C(=N)/C(=C\c3coc4ccccc4c3=O)C(=O)N=C2S1`?
KCC2 mod: inactive; WT yeast gro inh: 15; RAM inhibit: 14*; RAM 5-FOA: 2

How did Cc1ccsc1/C=N/n1c(COc2ccccc2)n[nH]c1=S do in these assays?
Yeast growth inh: -6; KCC2 mod: 3.5; WT yeast gro inh: -13; RAM inhibit: 5; Yeast lifespan up: -1

How did CNCC(C)COc1ccccc1OCc1ccccc1 (configuration not stated) do in these assays?
Yeast growth inh: -17; KCC2 mod: -1.6; WT yeast gro inh: -6; RAM inhibit: 20*; Yeast lifespan up: 1; RAM 5-FOA: 2

How did COc1cc(/C=N/NS(=O)(=O)c2ccc(C(C)(C)C)cc2)cc([N+](=O)[O-])c1O do in these assays?
KCC2 mod: -2; WT yeast gro inh: -5; RAM inhibit: 1

How did CCOC(=O)c1ccccc1NC(=O)c1c(O)c2ccccc2n(CC)c1=O do in these assays?
Yeast growth inh: -63; KCC2 mod: -0.25; WT yeast gro inh: 14; RAM inhibit: 11*; Yeast lifespan up: 5; RAM 5-FOA: 2

Results for CCOc1ccc(CSC(CC(=O)O)C(=O)O)cc1 (configuration not stated) ?
Yeast growth inh: -7; WT yeast gro inh: -6; RAM inhibit: 1; Yeast lifespan up: -13

How did Cc1cc(Nc2ccccc2C(=O)O)n(-c2ccc([N+](=O)[O-])cc2)n1 do in these assays?
KCC2 mod: -0.6

What do the screens show for `Cc1cc(C)c(S(=O)(=O)NCc2ccc3c(c2)cc(C)n3C)c(C)c1`?
Yeast growth inh: -43; KCC2 mod: 1.5; WT yeast gro inh: -9; RAM inhibit: 14*; Yeast lifespan up: 9; RAM 5-FOA: 2

How did O=c1c2ccccc2nc(SCc2cccc(F)c2)n1-c1cccc(S(=O)(=O)N2CCCC2)c1 do in these assays?
Yeast growth inh: -32; KCC2 mod: 0.11; WT yeast gro inh: 7; RAM inhibit: 13*; Yeast lifespan up: 8; RAM 5-FOA: 2

How did O=C(O)Cc1cc(I)c(Oc2ccc(O)c(I)c2)c(I)c1 do in these assays?
Yeast growth inh: 66*; KCC2 mod: -3.2; WT yeast gro inh: -12; RAM inhibit: 17*; Yeast lifespan up: 31*; RAM 5-FOA: 2
